From ChEMBL document CHEMBL3102802, “Synthesis, modelling and biological characterization of 3-substituted-1H-indoles as ligands of GluN2B-containing N-methyl-d-aspartate receptors” (Bioorg Med Chem, 2014)

How the values were obtained:
[1] = biological target: Glutamate receptor ionotropic, NMDA 2B (Rattus norvegicus) (UniProt Q00960); test: Displacement of [3H]Ifenprodil from NMDA receptor GluN2B subunit in Wistar rat cerebral cortex at 0.1 uM; assay type: tissue-based
[2] = Antioxidant activity of the compound assessed as inhibition of ABTS radicals at 9 uM after 20 mins by spectrophotometric analysis; assay type: functional
How it was run: (§1)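 ABTS radical cation generated from ABTS and potassium persulfate in 0.1 M phosphate buffer pH 7.0, left 16 h in the dark at room temperature. Blank absorbance at 734 nm adjusted to about 1.0. Samples from 2 mM stocks in MeOH/phosphate buffer 1:1. A734 read at room temperature after exactly 20 min. %inhibition = (Ablank − Asample)/Ablank, mean of triplicates.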

[3] = Antioxidant activity of the compound assessed as inhibition of ABTS radicals after 20 mins by spectrophotometric analysis; assay type: functional; how it was run: as §1
[4] = Antioxidant activity of the compound assessed as inhibition of ABTS radicals at 33 uM after 20 mins by spectrophotometric analysis; assay type: functional
[5] = Antioxidant activity of the compound assessed as inhibition of ABTS radicals at 17 uM after 20 mins by spectrophotometric analysis; assay type: functional; how it was run: as §1
[6] = biological target: Glutamate receptor ionotropic, NMDA 2B (Rattus norvegicus) (UniProt Q00960); test: Displacement of [3H]Ifenprodil from NMDA receptor GluN2B subunit in Wistar rat cerebral cortex at 10 uM; assay type: tissue-based
[7] = biological target: Glutamate receptor ionotropic, NMDA 2B (Rattus norvegicus, UniProt Q00960); test: Displacement of [3H]Ifenprodil from NMDA receptor GluN2B subunit in Wistar rat cerebral cortex; assay type: tissue-based
Sequence of Glutamate receptor ionotropic, NMDA 2B (Rattus norvegicus, UniProt Q00960) (Q00960 whole entry): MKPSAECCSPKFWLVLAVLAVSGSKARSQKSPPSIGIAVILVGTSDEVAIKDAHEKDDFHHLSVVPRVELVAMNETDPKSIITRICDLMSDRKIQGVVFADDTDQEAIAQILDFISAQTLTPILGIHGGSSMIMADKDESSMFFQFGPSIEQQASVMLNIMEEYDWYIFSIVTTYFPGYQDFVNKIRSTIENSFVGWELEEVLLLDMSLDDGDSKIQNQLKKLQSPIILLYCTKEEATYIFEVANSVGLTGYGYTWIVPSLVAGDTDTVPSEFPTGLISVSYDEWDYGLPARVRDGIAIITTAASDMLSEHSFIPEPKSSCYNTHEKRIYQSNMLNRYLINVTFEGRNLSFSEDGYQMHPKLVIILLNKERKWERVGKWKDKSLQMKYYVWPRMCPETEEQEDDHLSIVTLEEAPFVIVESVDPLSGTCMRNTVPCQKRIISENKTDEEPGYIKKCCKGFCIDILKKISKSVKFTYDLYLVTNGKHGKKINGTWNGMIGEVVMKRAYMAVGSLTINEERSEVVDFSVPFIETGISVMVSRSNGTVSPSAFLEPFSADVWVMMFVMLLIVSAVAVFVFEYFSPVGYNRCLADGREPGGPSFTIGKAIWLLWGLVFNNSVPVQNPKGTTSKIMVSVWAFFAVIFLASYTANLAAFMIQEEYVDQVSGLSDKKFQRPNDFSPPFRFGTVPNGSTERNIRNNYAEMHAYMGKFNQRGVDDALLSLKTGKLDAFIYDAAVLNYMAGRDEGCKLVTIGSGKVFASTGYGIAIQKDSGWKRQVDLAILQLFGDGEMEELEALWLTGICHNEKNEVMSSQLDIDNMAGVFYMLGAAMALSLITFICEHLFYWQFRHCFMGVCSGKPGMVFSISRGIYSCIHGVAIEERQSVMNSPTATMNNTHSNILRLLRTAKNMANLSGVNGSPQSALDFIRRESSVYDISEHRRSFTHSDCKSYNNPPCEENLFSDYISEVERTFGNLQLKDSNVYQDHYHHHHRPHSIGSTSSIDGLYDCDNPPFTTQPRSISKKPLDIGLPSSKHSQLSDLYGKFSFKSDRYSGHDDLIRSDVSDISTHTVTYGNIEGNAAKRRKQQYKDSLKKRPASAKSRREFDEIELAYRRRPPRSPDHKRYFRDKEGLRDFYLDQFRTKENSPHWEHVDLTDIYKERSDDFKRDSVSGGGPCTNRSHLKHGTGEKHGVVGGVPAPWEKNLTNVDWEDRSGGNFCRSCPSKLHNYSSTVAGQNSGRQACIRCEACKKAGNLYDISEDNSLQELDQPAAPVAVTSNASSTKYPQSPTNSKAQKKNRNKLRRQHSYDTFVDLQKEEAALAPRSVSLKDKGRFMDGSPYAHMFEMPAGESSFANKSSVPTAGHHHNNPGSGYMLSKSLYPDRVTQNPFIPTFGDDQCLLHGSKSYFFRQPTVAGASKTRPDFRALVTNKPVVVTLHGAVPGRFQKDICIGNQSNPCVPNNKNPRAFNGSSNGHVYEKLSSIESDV

[8] = biological target: Glutamate receptor ionotropic, NMDA 2B (Homo sapiens, UniProt Q05586+Q13224); test: Inhibition of NMDA receptor GluN2B subunit (unknown origin)
Mus musculus [9] = test: Anticonvulsant activity in ip dosed sound-induced DBA/2 mouse seizure model assessed as tonus phase latency; assay type: functional; details: DBA/2, ip
How it was run: (§2)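 DBA/2 mice (8–12 g, 22–25 days old, either sex), groups of 10. Compound given ip at 0.1 mL/10 g in 50% DMSO/50% saline; vehicle controls. Auditory stimulus (12–16 kHz, 109 dB) applied 30 min later for 60 s or until tonic extension, after 60 s habituation. Latency to and incidence of seizure phases scored; Fisher's exact test. ED50 by Litchfield–Wilcoxon.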

Mus musculus [10] = test: Anticonvulsant activity in ip dosed sound-induced DBA/2 mouse seizure model assessed as clonus phase latency; assay type: functional; details: DBA/2, ip; how it was run: as §2
[11] = biological target: Glutamate receptor ionotropic, NMDA 2B (Mus musculus) (UniProt Q01097); test: Antagonist activity at NMDA receptor GluN2B subunit in FVB mouse CA1 pyramidal neurons assessed as reversible reduction of excitatory post synaptic current amplitude at 50 nM at holding potential of -60 mV measured for 5 mins by patch clamp technique in presence of Mg2+free ACSF relative to control; assay type: cell-based; set-up: scale not given: the % may be the effect or the level left; details: Pyramidal neuron
Sequence of Glutamate receptor ionotropic, NMDA 2B (Mus musculus) (Q01097 whole entry): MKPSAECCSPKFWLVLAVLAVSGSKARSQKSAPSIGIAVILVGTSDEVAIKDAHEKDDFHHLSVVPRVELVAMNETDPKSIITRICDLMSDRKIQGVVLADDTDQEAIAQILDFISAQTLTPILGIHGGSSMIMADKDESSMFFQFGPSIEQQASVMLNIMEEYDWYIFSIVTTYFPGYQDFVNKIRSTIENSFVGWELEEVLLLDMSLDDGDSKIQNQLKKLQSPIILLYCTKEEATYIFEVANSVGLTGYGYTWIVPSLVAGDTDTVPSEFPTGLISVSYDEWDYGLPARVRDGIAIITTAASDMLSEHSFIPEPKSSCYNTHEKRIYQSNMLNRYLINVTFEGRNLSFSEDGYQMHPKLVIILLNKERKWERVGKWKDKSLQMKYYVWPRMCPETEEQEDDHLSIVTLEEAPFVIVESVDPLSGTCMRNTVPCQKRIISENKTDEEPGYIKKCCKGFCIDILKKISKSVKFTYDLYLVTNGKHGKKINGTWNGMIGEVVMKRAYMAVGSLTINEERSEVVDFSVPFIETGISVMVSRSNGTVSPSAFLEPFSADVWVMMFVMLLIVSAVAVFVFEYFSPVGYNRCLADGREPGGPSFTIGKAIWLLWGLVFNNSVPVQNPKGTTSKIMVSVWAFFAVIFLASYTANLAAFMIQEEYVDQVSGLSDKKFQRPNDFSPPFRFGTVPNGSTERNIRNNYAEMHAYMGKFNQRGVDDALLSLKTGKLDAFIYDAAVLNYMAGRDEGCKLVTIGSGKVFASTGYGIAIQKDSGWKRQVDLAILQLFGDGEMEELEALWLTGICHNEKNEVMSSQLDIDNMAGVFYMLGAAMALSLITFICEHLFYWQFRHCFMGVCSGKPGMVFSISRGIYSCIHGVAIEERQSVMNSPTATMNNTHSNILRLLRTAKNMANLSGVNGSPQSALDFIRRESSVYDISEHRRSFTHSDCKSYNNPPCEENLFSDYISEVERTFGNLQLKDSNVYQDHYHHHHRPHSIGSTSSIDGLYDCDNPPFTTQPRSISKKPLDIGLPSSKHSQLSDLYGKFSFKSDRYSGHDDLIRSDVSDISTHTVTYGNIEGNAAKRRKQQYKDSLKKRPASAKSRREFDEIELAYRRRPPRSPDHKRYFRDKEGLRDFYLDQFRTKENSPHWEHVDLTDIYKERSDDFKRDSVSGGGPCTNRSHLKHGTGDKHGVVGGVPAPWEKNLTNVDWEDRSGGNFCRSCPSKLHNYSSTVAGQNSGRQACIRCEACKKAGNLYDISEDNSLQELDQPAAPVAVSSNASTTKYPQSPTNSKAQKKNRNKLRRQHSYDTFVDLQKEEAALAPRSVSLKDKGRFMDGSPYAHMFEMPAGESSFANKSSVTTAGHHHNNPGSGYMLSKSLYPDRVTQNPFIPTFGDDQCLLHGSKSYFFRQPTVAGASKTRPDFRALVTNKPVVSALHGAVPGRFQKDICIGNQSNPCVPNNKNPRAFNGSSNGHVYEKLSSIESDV
How it was run: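 Whole-cell recordings of NMDA receptor-mediated EPSCs in mouse hippocampal slices, with glycine (10 µM) and bicuculline (5 µM) in the bath. Compound applied for 5 min, then washed out. EPSC amplitude taken as peak minus baseline and measured over 5 min in control and in drug for each neuron. Expressed as % of control, n = 4; unpaired Student's t test.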

Sequence of Glutamate receptor ionotropic, NMDA 2B (Rattus norvegicus) (Q00960 27-1482 limits assumed): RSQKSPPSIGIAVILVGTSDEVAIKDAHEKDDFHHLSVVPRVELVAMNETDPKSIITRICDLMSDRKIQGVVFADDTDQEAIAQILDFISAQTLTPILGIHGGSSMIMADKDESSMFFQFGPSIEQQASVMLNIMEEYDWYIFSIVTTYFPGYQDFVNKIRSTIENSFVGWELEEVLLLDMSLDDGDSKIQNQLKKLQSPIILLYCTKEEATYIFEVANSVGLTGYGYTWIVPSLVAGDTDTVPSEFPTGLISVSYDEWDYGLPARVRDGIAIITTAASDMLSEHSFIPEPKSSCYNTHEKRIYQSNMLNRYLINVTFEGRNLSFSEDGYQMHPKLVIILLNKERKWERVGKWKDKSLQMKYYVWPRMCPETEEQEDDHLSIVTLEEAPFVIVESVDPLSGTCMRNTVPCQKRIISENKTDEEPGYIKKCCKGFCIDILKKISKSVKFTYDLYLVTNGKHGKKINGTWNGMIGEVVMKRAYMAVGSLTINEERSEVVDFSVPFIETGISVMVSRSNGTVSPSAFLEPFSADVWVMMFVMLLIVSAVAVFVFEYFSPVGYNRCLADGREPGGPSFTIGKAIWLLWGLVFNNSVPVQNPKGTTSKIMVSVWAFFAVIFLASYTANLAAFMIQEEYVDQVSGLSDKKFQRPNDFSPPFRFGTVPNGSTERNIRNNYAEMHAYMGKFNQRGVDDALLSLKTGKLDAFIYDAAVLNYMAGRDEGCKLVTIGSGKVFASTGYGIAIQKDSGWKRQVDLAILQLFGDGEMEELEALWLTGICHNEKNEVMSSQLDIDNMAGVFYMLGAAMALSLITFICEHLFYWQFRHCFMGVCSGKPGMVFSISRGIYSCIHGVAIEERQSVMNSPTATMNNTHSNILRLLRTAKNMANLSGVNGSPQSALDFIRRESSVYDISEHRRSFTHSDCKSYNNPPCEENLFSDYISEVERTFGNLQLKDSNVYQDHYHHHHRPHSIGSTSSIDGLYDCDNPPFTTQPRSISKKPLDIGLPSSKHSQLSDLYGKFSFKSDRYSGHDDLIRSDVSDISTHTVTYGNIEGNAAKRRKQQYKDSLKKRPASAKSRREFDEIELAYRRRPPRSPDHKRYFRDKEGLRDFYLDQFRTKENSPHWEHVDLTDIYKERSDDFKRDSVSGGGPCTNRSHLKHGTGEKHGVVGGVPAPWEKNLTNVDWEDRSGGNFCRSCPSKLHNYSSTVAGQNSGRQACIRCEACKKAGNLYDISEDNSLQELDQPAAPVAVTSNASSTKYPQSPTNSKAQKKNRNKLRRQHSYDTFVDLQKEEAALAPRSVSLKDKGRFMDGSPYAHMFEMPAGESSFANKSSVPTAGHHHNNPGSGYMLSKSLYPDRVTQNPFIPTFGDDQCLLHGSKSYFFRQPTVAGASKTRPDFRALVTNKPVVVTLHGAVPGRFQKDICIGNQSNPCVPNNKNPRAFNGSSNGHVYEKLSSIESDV

COc1cc2[nH]cc(C(=O)CN3CCC(Cc4ccccc4)CC3)c2cc1OC
inhibition [1]: 1%

Nc1ccc2[nH]cc(C(=O)CN3CCC(Cc4ccc(F)cc4)CC3)c2c1
inhibition [1]: 33%

CS(=O)(=O)Nc1ccc2[nH]cc(C(=O)C(=O)N3CCC(Cc4ccc(F)cc4)CC3)c2c1
inhibition [1]: 4%

Oc1ccc2[nH]ccc2c1
inhibition [2]: 79.8% | inhibition [3]: Dose-dependent effect | inhibition [4]: > 90.1%

O=C(O)/C=C/c1ccc(O)c(O)c1
inhibition [3]: Dose-dependent effect | inhibition [5]: 71.5% | inhibition [4]: > 93.4%

COc1ccc2c(C(=O)CN3CCC(Cc4ccc(F)cc4)CC3)c[nH]c2c1
inhibition [6]: 82%

O=C(CN1CCC(Cc2ccc(F)cc2)CC1)c1c[nH]c2ccc(O)cc12
IC50 [7]: 0.051 µM | inhibition [1]: 60%

c1ccc2[nH]ccc2c1
inhibition [3]: Dose-dependent effect | inhibition [4]: 25.6%

Oc1ccc2cc[nH]c2c1
inhibition [2]: 83% | inhibition [3]: Dose-dependent effect | inhibition [4]: > 89.8%

COc1ccc2c(C(=O)C(=O)N3CCC(Cc4ccc(F)cc4)CC3)c[nH]c2c1
inhibition [1]: 27%

O=C(C(=O)N1CCC(Cc2ccc(F)cc2)CC1)c1c[nH]c2cc(O)ccc12
IC50 [7]: 0.02 µM | inhibition [1]: 61%

O=C(CN1CCC(Cc2ccccc2)CC1)c1c[nH]c2ccccc12
IC50 [8]: 0.769 µM

COc1ccc2[nH]cc(C(=O)CN3CCC(Cc4ccc(F)cc4)CC3)c2c1
inhibition [6]: 73%

CS(=O)(=O)Nc1ccc2c(C(=O)CN3CCC(Cc4ccc(F)cc4)CC3)c[nH]c2c1
IC50 [7]: 0.0094 µM | inhibition [1]: 81%

COc1ccc2[nH]cc(C(=O)C(=O)N3CCC(Cc4ccc(F)cc4)CC3)c2c1
inhibition [6]: 35%

Oc1cc2cc[nH]c2cc1O
inhibition [2]: 54.4% | inhibition [3]: Dose-dependent effect | inhibition [5]: > 84.4%

O=C(CN1CCC(Cc2ccc(F)cc2)CC1)c1c[nH]c2cc(O)ccc12
IC50 [7]: 0.0091 µM | inhibition [1]: 82%

CS(=O)(=O)Nc1ccc2[nH]cc(C(=O)CN3CCC(Cc4ccc(F)cc4)CC3)c2c1
inhibition [1]: 10%

O=C(CN1CCC(Cc2ccc(F)cc2)CC1)c1c[nH]c2cc(O)c(O)cc12
IC50 [7]: 0.03 µM | inhibition [1]: 84%

O=C(C(=O)N1CCC(Cc2ccc(F)cc2)CC1)c1c[nH]c2ccc(O)cc12
inhibition [1]: 11%

O=C(C(=O)N1CCC(Cc2ccc(F)cc2)CC1)c1c[nH]c2cc(O)c(O)cc12
inhibition [1]: 38%

CS(=O)(=O)Nc1ccc2c(C(=O)C(=O)N3CCC(Cc4ccc(F)cc4)CC3)c[nH]c2c1
IC50 [7]: 0.018 µM | inhibition [1]: 67%

O=C(O)c1cc(O)c(O)c(O)c1
inhibition [2]: 61.6% | inhibition [3]: Dose-dependent effect | inhibition [5]: > 94.1% | inhibition [4]: > 93.9%

Nc1ccc2c(C(=O)CN3CCC(Cc4ccc(F)cc4)CC3)c[nH]c2c1
inhibition [1]: 12%

COc1cc2[nH]cc(C(=O)C(=O)N3CCC(Cc4ccccc4)CC3)c2cc1OC
inhibition [6]: 9%

O=C(CN1CCC(Cc2ccccc2)CC1)c1c[nH]c2cc(O)c(O)cc12
IC50 [7]: 0.0055 µM | inhibition [1]: 91% | ED50 (Mus musculus [9]): 76.7 µmol/kg | ED50 (Mus musculus [10]): 89.4 µmol/kg | Activity [11]: 57%

O=C(C(=O)N1CCC(Cc2ccccc2)CC1)c1c[nH]c2cc(O)c(O)cc12
inhibition [1]: 40%
